Experiments:
[1] = system: SGC-7901; test: Cytotoxicity against human SGC7901 after 48 hrs by MTT assay; format: functional, cell-based; details: SGC-7901, 48 h
In short: (§1)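 Log-phase cells in RPMI 1640 with 10% FBS, diluted to 3 × 10⁴ cells/mL and seeded in 96-well plates. After 24 h at 37 °C, 5% CO₂, samples at pre-set concentrations were added to six wells, with 5-fluorouracil as positive reference. Exposure was 48 h. MTT at 2.5 mg/mL in PBS was added for 4 h, formazan dissolved in DMSO, A570 read. IC50 = concentration giving 50% survival. Three experiments in triplicate, mean ± SD.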

[2] = target: DNA polymerase I, thermostable (Thermus aquaticus, UniProt P19821); test: Inhibition of Thermus aquaticus taq polymerase
[3] = system: HepG2; test: Cytotoxicity against human HepG2 after 48 hrs by MTT assay; format: functional, cell-based; details: HepG2, 48 h; in short: as §1
[4] = Selectivity index, ratio of IC50 for Thermus aquaticus taq polymerase to IC50 for telomerase
[5] = target: Telomerase reverse transcriptase (Homo sapiens, UniProt O14746); test: Inhibition of telomerase activity expressed in human SGC7901 cells by SYBER green dye based TRAP; format: cell-based, SGC-7901
In short: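 Modified TRAP assay using total cell lysate of SGC-7901 as the telomerase source. Lysate protein was measured by Bio-Rad assay against BSA standards. Extension products were resolved on 10% polyacrylamide gels and stained with SYBR Green. Reported as IC50.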

[6] = system: PC-3; test: Cytotoxicity against human PC3 after 48 hrs by MTT assay; format: functional, cell-based; details: PC-3, 48 h; in short: as §1

Sequence of Telomerase reverse transcriptase (O14746 whole entry): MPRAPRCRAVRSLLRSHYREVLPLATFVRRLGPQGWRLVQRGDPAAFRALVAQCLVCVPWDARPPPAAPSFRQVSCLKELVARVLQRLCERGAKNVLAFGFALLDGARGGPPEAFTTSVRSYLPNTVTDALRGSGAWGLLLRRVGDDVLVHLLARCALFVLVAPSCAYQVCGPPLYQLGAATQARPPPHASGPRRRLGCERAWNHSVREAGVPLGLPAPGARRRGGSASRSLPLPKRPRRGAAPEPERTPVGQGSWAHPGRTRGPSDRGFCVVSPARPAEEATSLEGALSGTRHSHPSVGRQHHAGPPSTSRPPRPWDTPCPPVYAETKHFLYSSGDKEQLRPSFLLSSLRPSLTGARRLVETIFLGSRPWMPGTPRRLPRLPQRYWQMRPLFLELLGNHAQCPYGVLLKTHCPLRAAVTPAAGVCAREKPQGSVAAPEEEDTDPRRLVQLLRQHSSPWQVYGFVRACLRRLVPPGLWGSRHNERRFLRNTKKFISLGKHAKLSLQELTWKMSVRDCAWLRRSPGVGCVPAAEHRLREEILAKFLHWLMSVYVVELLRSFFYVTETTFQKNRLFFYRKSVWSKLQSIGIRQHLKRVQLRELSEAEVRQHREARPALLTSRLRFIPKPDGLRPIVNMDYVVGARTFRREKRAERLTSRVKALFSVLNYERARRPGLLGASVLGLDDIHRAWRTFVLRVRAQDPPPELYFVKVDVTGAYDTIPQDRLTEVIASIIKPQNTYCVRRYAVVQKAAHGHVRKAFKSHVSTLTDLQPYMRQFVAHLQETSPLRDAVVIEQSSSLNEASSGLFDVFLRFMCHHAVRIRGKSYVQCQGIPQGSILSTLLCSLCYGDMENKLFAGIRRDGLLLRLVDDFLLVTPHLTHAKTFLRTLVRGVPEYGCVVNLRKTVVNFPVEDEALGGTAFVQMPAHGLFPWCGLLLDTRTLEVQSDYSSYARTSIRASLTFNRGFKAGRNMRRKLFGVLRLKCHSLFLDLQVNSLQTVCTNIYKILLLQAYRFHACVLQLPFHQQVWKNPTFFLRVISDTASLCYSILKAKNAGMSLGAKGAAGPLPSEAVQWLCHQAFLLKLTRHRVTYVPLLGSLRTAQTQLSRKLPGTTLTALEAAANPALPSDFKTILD
Sequence of DNA polymerase I, thermostable (P19821 whole entry): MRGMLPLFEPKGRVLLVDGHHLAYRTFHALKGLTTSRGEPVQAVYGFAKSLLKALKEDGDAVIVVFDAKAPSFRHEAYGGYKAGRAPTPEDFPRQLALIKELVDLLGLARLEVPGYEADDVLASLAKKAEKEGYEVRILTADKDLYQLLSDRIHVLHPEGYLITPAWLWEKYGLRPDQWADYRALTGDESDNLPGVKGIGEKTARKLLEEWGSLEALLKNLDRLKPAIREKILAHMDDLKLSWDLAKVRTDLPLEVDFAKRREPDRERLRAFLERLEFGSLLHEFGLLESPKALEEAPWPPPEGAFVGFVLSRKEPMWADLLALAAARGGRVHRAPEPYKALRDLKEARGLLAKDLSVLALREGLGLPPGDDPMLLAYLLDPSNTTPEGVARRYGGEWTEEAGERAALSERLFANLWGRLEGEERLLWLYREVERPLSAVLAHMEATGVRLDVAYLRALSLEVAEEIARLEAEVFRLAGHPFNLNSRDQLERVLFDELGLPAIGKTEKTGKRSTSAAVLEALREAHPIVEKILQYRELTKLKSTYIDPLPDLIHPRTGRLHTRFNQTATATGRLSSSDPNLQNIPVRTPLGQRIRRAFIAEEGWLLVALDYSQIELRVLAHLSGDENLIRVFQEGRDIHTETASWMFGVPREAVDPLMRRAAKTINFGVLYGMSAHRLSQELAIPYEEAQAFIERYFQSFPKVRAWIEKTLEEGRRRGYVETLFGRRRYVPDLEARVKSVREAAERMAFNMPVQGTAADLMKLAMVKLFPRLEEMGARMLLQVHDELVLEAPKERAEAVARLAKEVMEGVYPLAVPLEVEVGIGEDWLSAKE

Compound: CC1=NN(C(=O)CCl)C(c2ccccc2O)C1 (stereo not drawn)
- IC50 [1]: 26.8 µM
- IC50 [2]: 20.4 µM
- IC50 [3]: 47.9 µM
- Ratio IC50 [4]: 2.1
- IC50 [5]: 9.5 µM
- IC50 [6]: 20.1 µM

Compound: CC1=NN(C(=O)c2ccc(C)cc2)C(c2ccccc2O)C1 (stereo not drawn)
- IC50 [1]: 51.5 µM
- IC50 [3]: 78.9 µM
- IC50 [5]: 31.5 µM
- IC50 [6]: 116 µM

Compound: CC1=NN(C(=O)c2ccccc2)C(c2ccccc2O)C1 (stereo not drawn)
- IC50 [1]: 21.2 µM
- IC50 [2]: 8 µM
- IC50 [3]: 29.4 µM
- Ratio IC50 [4]: 2
- IC50 [5]: 4 µM
- IC50 [6]: 30.9 µM

Compound: CC1=NN(S(=O)(=O)c2ccccc2)C(c2ccccc2O)C1 (stereo not drawn)
- IC50 [1]: 66.4 µM
- IC50 [2]: 31 µM
- IC50 [3]: 57.2 µM
- Ratio IC50 [4]: 1.8
- IC50 [5]: 17.3 µM
- IC50 [6]: 50.6 µM

Compound: O=c1[nH]cc(F)c(=O)[nH]1 [FLUOROURACIL]
- IC50 [1]: 31.5 µM
- IC50 [3]: 18.9 µM
- IC50 [6]: 15.7 µM

Compound: CC1=NN(C(=O)c2ccccc2)C(c2cccc(C)c2O)C1 (stereo not drawn)
- IC50 [1]: 150 µM
- IC50 [3]: 177 µM
- IC50 [6]: 154 µM

Compound: CC1=NN(S(=O)(=O)c2ccc(C)cc2)C(c2ccccc2O)C1 (stereo not drawn)
- IC50 [1]: 73.6 µM
- IC50 [2]: 30 µM
- IC50 [3]: 66.8 µM
- Ratio IC50 [4]: 1.9
- IC50 [5]: 16.8 µM
- IC50 [6]: 85.5 µM

Compound: CC1=NN(C(=O)c2ccccc2C)C(c2ccccc2O)C1 (stereo not drawn)
- IC50 [1]: 104 µM
- IC50 [2]: 50.5 µM
- IC50 [3]: 95.2 µM
- Ratio IC50 [4]: 2.1
- IC50 [5]: 24.5 µM
- IC50 [6]: 106 µM

Compound: CC1=NN(C(=O)Cc2ccc([N+](=O)[O-])cc2)C(c2ccccc2O)C1 (stereo not drawn)
- IC50 [1]: 97.3 µM
- IC50 [3]: 107 µM
- IC50 [6]: 132 µM

Compound: CC1=NN(C(=O)c2ccccc2Cl)C(c2ccccc2O)C1 (stereo not drawn)
- IC50 [1]: 103 µM
- IC50 [2]: 36 µM
- IC50 [3]: 95.5 µM
- IC50 [6]: 84.2 µM

Compound: CC[n+]1c(-c2ccccc2)c2cc(N)ccc2c2ccc(N)cc21 [HOMIDIUM BROMIDE]
- IC50 [5]: 2.6 µM

From ChEMBL document CHEMBL1770100, “Design and synthesis of N-phenylacetyl (sulfonyl) 4,5-dihydropyrazole derivatives as potential antitumor agents” (Bioorg Med Chem Lett, 2011)
